Compound activity as filed in PubChem.
A selection: hits, their analogues and other compounds. The true share with any hit is near 3.9%.
CRFBP-R2 agonist = agonists of CRF-BP/CRF-R2 complex, primary screen, cell-based, HEK293, calcium dye fluorescence, uHTS; activation, % at 13.2 µM; CRF-binding protein / CRF receptor 2 complex (human); hit rate 0.46% among 350,000; AID 588473, 2011; calcium dye fluorescence (FLIPR); percent of saturating CRF peptide response;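 active = activation of at least 50%, plus an integration ratio under a set limit after plate pattern correction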
ANO1 activ = TMEM16A chloride channel activators or potentiators, primary screen, cell-based, HTS | Anoctamin-1 (Mus musculus), Q8BHY3 | HEK293 TMEM16A/YFP-H148Q/I152L, iodide quench fluorescence; active compounds read low | B-score at 10 µM | hit rate 0.3% among 340,000;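 active = fluorescence-ratio B-score plate-corrected deviation score at least 3 library SD below zero, with starting fluorescence score within 5 deviations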;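 note: channel opened by trigger with iodide after compound preincubation; score built on the fluorescence ratio of max minus min over baseline; more negative score means more quench and so TMEM16A activation or potentiation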
TAAR1 antag = human TAAR1 antagonists, primary screen, Fluo-8 calcium fluorescence, CHO RD-HGA16 cells. Trace amine-associated receptor 1 (Homo sapiens), Q96RJ0. antagonist. inhibition, % at 3 µM. hit rate 1.5% among 360,000. AID 624466, 2012;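 active = inhibition above a per-plate cutoff, the mean inhibition of test compounds on that plate plus 3 SD, cut at about 49% in these data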
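Material: RD-HGA16 CHO cells with stable hTAAR1 and Gα16; Dosing: single nominal final test compound concentration of 3 µM; Schedule: seeding 17-24 h prior, 75-min 37 °C, 30-min RT dye loading; Detection: kinetic Fluo-8 calcium fluorescence measurement; Measure: % inhibition from peak post-agonist over basal fluorescence ratio; Benchmarks: vehicle and agonist controls.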
TAAR1 ag = human TAAR1 agonists, primary screen, Fluo-8 calcium fluorescence, CHO RD-HGA16 cells; Trace amine-associated receptor 1 (Homo sapiens), Q96RJ0; vehicle wells 0%, saturating PEA agonist 100%; activation, % at 3 µM; hit rate 0.99% among 360,000; AID 624467, 2012;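 active = activation above the mean activation of all test compounds in the run plus 3 SD, cut at about 38% in these data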
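System: CHO RD-HGA16 cells carrying human TAAR1 plus Gα16; Incubation: 17-24 h seeding, 75 min 37 °C dye, 30 min RT; Measured by: Fluo-8 fluorescence, 5 s baseline then 140 s kinetic read; Control set: DMSO and PEA EC100; Replication: single well for each compound.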
CRFR2-BP antag = antagonists of CRF-BP/CRF-R2 complex, primary screen, cell-based, HEK293, calcium dye fluorescence, uHTS; inhibition, % at 11.8 µM; CRF-induced calcium fluorescence; AID 588475, 2011; hit rate 0.59% among 350,000;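 active = inhibition of the ligand-induced calcium signal above about 50% at the single tested concentration, limit read from the data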
TMEM16A inh = TMEM16A chloride channel inhibitors, primary screen, cell-based, HTS; Anoctamin-1 (Mus musculus), Q8BHY3; HEK293 TMEM16A/YFP iodide influx fluorescence, ionomycin; normalized B-score (activity score, 25-100; higher = stronger inhibition) at 10 µM; hit rate 1.2% among 310,000; AID 588511, 2011;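 active = ratio plate-corrected score three or more library SD toward inhibition, starting fluorescence score within five deviations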;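 note: score derived from kinetic fluorescence span divided by baseline fluorescence per well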
TMEM16A reconf = TMEM16A chloride channel inhibitors, confirmation, cell-based, re-confirmation; shares compounds with TMEM16A inh; HEK293 TMEM16A/YFP-H148Q, iodide quench fluorescence; ionomycin added to raise cell calcium; inhibition, % at 10 µM; hit rate 39% among 2,300; AID 652189, 2013;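 active = mean duplicate percent inhibition, scaled so buffer wells are 0 and the reference blocker 100, over three buffer SD above buffer mean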
TMEM16A Ca cntr = calcium mobilization in TMEM16A/YFP HEK293 cells, confirmation, counter-screen for TMEM16A inhibitor project | shares compounds with TMEM16A inh | Fluo4 calcium mobilization | calcium response (% of ionomycin), % at 10 µM | hit rate 2% among 2,300;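 active = duplicate-averaged calcium signal over 20% of the ionomycin maximum, relative to buffer baseline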;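 note: each well's signal is peak minus trough fluorescence divided by its pre-addition baseline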
YFP-HEK293 quench = iodide YFP quench changes in parental YFP-HEK293, counter-screen for TMEM16A inhibitor project, cell-based | shares compounds with TMEM16A inh | ionomycin | YFP ratio F(max-min)/F0 at 10 µM | 2,300 tested, under 10 active | AID 652233, 2013;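 active = yellow fluorescent protein signal ratio exceeding the buffer control mean by over 5 SD of those controls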;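 note: ratio is mean of duplicate wells from kinetic YFP trace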
ClC-1 rat inh = ClC-1 chloride channel inhibition, selectivity assay for TMEM16A inhibitor project, cell-based, voltage-dependent ClC-1. shares compounds with TMEM16A inh. CHO ClC-1-YFP, iodide influx fluorescence quench; iodide control reads 0, buffer control 100. ratio percent, % at 10 µM. 2,300 tested, under 10 active;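 active = duplicate-mean ratio percent above the mean of iodide-only control wells, which defines zero, plus 5 of their SD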;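 note: higher percent means stronger block of ClC-1 iodide influx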
Of the large screens only hits and unclear results are named; the others gave an inactive call (follow-up assays come after a bar, where shown).

COc1ccc(/C=N/NC(=O)c2cccc([N+](=O)[O-])c2)cc1OS(=O)(=O)c1ccc(C)cc1	none
Cc1ccc(C(=O)OCC(=O)c2c[nH]c3ccccc23)cc1S(=O)(=O)N1CCOCC1	none (no result: TMEM16A inh)
CC(C)(C)C(=O)Nc1nc(-c2ccccc2)ns1	none
Cc1ccc(NC(=S)N(CCCN2CCCC2)Cc2cccn2Cc2ccc(Cl)cc2)cc1Cl	none
CCOC(=O)N1CCC(NC(=O)C2CCCN(Cc3nc(-c4cccc(C)c4)oc3C)C2)CC1 (stereo not given)	TMEM16A inh 25 | TMEM16A reconf inactive | TMEM16A Ca cntr inactive | YFP-HEK293 quench inactive | ClC-1 rat inh inactive
CCCOC(=O)c1ccc(NS(=O)(=O)c2cccs2)cc1	TMEM16A inh 25 | TMEM16A reconf inactive | TMEM16A Ca cntr inactive | YFP-HEK293 quench inactive | ClC-1 rat inh inactive
COCc1c(C(=O)OCC(=O)c2c(N)n(CC(C)C)c(=O)n(C)c2=O)oc2ccccc12	TMEM16A inh 25 | TMEM16A reconf inactive | TMEM16A Ca cntr inactive | YFP-HEK293 quench inactive | ClC-1 rat inh inactive
Cc1ccc(-n2cccn2)c([C@@H]2C[C@H]3CN(C)C(=O)[C@]34CCCN24)c1	none
CCn1c(CCNC(=O)c2ccc(Cl)cc2Cl)n[nH]c1=S	none
CCCCOc1ccc(C(=O)Nc2ccc(OCC(=O)N3CCOCC3)cc2)cc1	none
COc1ccccc1NC(=O)Nc1nc(CC(=O)Nc2ccc(N(C)C)cc2)cs1	none
COc1ccc(OC)c(C(=O)c2coc3ccc(O)cc23)c1	TMEM16A inh 25 | TMEM16A reconf inactive | TMEM16A Ca cntr inactive | YFP-HEK293 quench inactive | ClC-1 rat inh inactive
CC(C)(C)c1ccc(C(=O)Nc2ccc(Oc3cccnc3)nc2)cc1	TMEM16A inh 100 | TMEM16A reconf 31.0% | TMEM16A Ca cntr inactive | YFP-HEK293 quench inactive | ClC-1 rat inh inactive
CC(=O)OCC(=O)C1CCC2C3CC=C4CC(O)CCC4(C)C3CCC12C (stereo not given)	none
O=C1CC(N2CCN(c3nc4ccccc4s3)CC2)C(=O)N1Cc1cccs1 (stereo not given)	TMEM16A inh 100 | TMEM16A reconf 30% | TMEM16A Ca cntr inactive | YFP-HEK293 quench inactive | ClC-1 rat inh inactive
CC1Sc2ccc(S(=O)(=O)N3CCC(C(=O)Nc4ccc(Cl)cc4)CC3)cc2NC1=O (stereo not given)	TMEM16A inh 25 | TMEM16A reconf 32% | TMEM16A Ca cntr inactive | YFP-HEK293 quench inactive | ClC-1 rat inh inactive
COc1cccc(NC(=O)CSc2nnc3ccc(-c4ccccn4)nn23)c1	none (no result: TMEM16A inh)
O=C(Nc1cccc(S(=O)(=O)Nc2ccccc2F)c1)c1ccc2ccccc2n1	TMEM16A inh 100 | TMEM16A reconf inactive | TMEM16A Ca cntr inactive | YFP-HEK293 quench inactive | ClC-1 rat inh inactive
O=C(CSc1nc2ccccc2s1)Nc1ccc(N2CCOCC2)c(Cl)c1	TMEM16A inh 100 | TMEM16A reconf inactive | TMEM16A Ca cntr inactive | YFP-HEK293 quench inactive | ClC-1 rat inh inactive
CC(C)C(c1nnnn1C1CCCCC1)N1CCN(c2ncccn2)CC1 (stereo not given)	TMEM16A inh 100 | TMEM16A reconf inactive | TMEM16A Ca cntr inactive | YFP-HEK293 quench inactive | ClC-1 rat inh inactive
CCC1(C)Cc2c(sc3nc(NC)n(C)c(=O)c23)CO1 (stereo not given)	TMEM16A inh 25 | TMEM16A reconf inactive | TMEM16A Ca cntr inactive | YFP-HEK293 quench inactive | ClC-1 rat inh inactive
Cc1oc(-c2ccc(Cl)cc2)nc1CN1CCCC(C(=O)N2CCN(C(=O)c3ccco3)CC2)C1 (stereo not given)	TMEM16A inh 25 | TMEM16A reconf 18% | TMEM16A Ca cntr inactive | YFP-HEK293 quench inactive | ClC-1 rat inh inactive
COc1ccc(CN2C(=O)CN(S(C)(=O)=O)CC2(C)C(=O)Nc2c(C)cccc2C)cc1 (stereo not given)	none (no result: CRFBP-R2 agonist, ANO1 activ, CRFR2-BP antag, TMEM16A inh)
Clc1ccc2[nH]c3c(NCCN4CCOCC4)ncnc3c2c1	none
COc1ccc(Cl)cc1C(=O)Nc1ccc(S(N)(=O)=O)cc1	none
Cc1cccc(N2CCN(C(=O)c3ccc4c(c3)OCCO4)CC2C)c1 (stereo not given)	none
COc1ccc(C(=O)Nc2nnc(-c3ccccc3)o2)cc1OC	none
CNC[C@@H](CC1CCCCC1)NC[C@H](CC(C)C)NCCc1cccc(C(F)(F)F)c1	TMEM16A inh 25 | TMEM16A reconf inactive | TMEM16A Ca cntr inactive | YFP-HEK293 quench inactive | ClC-1 rat inh inactive
Cc1nn(S(=O)(=O)c2cccs2)c(C)c1Sc1ccc([N+](=O)[O-])cc1	CRFR2-BP antag 58.5, TMEM16A inh 100 | TMEM16A reconf 44.5% | TMEM16A Ca cntr inactive | YFP-HEK293 quench inactive | ClC-1 rat inh inactive
Cc1nn(-c2ccc(C(=O)O)cc2)c2c1C(=O)CC(C)(C)C2	none
O=C(c1ccco1)N1CCN(C/C=C/c2ccccc2)CC1	none
OC1c2c(F)cccc2N=C2CCCCCN21 (stereo not given)	none (no result: CRFBP-R2 agonist, ANO1 activ, CRFR2-BP antag, TMEM16A inh)
Cc1c(C(=O)N2CCC2(C)C(=O)O)oc2ccccc12 (stereo not given)	none (no result: CRFBP-R2 agonist, ANO1 activ, CRFR2-BP antag, TMEM16A inh)
O=C(NC(Cc1ccccc1)C(=O)NCc1ccccn1)c1ccco1 (stereo not given)	TMEM16A inh 25 | TMEM16A reconf inactive | TMEM16A Ca cntr inactive | YFP-HEK293 quench inactive | ClC-1 rat inh inactive
CN(C)CCN(C(=O)C1CCN(S(=O)(=O)c2cccs2)CC1)c1nc2ccc(F)cc2s1	none
